The record followed here is ChEMBL document CHEMBL3817772, “Design, Synthesis, and Biological Evaluations of Hydroxypyridonecarboxylic Acids as Inhibitors of HIV Reverse Transcriptase Associated RNase H” (J Med Chem, 2016).

pIC50: −log10 of the molar value. Bounds are passed on as bounds.

Test [1] can be described thus: Inhibition of HIV-1 RT-RNase H activity expressed in Escherichia coli JM109 using internal cleavage measuring HTS-1 as substrate by fluorescence-based assay. Details: species or system Human immunodeficiency virus 1. The essentials: (§1)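 RT RNase H cleavage of fluorescein/Dabcyl-labelled RNA/DNA duplexes, with substrate in excess over RT. HTS-1 probes internal cleavage, HTS-2 DNA 3'-end-directed cleavage, and HTS-3 (fluorescein RNA annealed to Dabcyl DNA) RNA 5'-end-directed cleavage.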

A short description of test [2]: Inhibition of HIV-1 RT-RNase H activity expressed in Escherichia coli JM109 using DNA 3'-end directed cleavage measuring HTS-2 as substrate by fluorescence-based assay. Details: species or system Human immunodeficiency virus 1. The method, boiled down:
as §1

Test [3] can be described thus: Inhibition of HIV-1 RT-RNase H activity expressed in Escherichia coli JM109 using RNA 5'-end directed cleavage measuring HTS-3 as substrate by fluorescence-based assay. The arrangement: species or system Human immunodeficiency virus 1. The method, boiled down: as §1
A short description of test [4]: Inhibition of HIV-1 RT-RNase H domain fragment expressed in Escherichia coli by fluorescence-based assay. The arrangement: species or system Human immunodeficiency virus 1.
For test [5], the target named is Human immunodeficiency virus type 1 reverse transcriptase (Human immunodeficiency virus 1, UniProt Q72547). Nature of the test: Inhibition of HIV-1 RT RNA-dependent DNA polymerase activity expressed in Escherichia coli JM109 using [3H]TTP/ poly(rA)-oligo(dT)16 as substrate incubated for 20 mins by liquid scintillation spectrometric analysis. The method, boiled down:
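RNA-dependent DNA polymerase reaction in 50 mM Tris-HCl pH 7.4 (37°C), 60 mM KCl, 5 mM MgCl2, with 10 µM [3H]-TTP and 40 nM poly(rA)-oligo(dT)16. Started with 10 nM RT, 20 min at 37°C. Quenched in ice-cold 10% TCA plus 20 mM sodium pyrophosphate, glass-fiber filtered, washed with TCA and ethanol. Incorporation counted by liquid scintillation.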

Test [6] deals with Human immunodeficiency virus type 1 integrase (Human immunodeficiency virus 1, UniProt Q7ZJM1, C280S/F185K). The test can be described thus: Inhibition of full-length HIV-1 integrase F185K/C280S double mutant strand transfer activity expressed in Escherichia coli BL21(DE3) using oligo DNA as substrate preincubated for 10 mins followed by substrate addition incubated for 30 mins by plate reader analysis.
Chain of Human immunodeficiency virus type 1 integrase (Q7ZJM1 entry or part of it C280S/F185K): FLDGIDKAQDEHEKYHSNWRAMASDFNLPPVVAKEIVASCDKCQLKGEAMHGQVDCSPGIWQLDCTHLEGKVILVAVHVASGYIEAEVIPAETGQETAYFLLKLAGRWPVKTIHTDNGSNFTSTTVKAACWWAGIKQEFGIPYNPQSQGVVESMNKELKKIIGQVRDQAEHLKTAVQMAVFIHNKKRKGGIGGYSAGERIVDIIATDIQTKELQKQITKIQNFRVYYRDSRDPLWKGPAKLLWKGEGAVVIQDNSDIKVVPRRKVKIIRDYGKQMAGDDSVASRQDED

Test [7] has as its system Human immunodeficiency virus 1. The test can be described thus: Inhibition of HIV-1 RT-RNase H domain expressed in Escherichia coli JM109 at 30 uM using HTS-1 as substrate preincubated for 10 mins followed by substrate/MgCl2 addition incubated for 10 mins by fluorescence-based assay. The essentials: (§2)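 Order-of-addition RNase H assay, HIV-1 RT in this format. Final conditions: 100 nM RT, 250 nM HTS-1 RNA/DNA duplex, 6 mM MgCl2, 30 µM inhibitor, 1% DMSO. RT is pre-incubated 10 min at 37 °C with the specified components. Missing components are then added and the reaction runs 10 min at 37 °C. Fluorescence signal is corrected against a DMSO-only control. Mean ± SD of two independent experiments.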

Test [8] has as its system Human immunodeficiency virus 1. Nature of the test: Inhibition of HIV-1 RT-RNase H domain expressed in Escherichia coli JM109 at 30 uM using HTS-1 as substrate preincubated with compound and MgCl2 for 10 mins followed by substrate addition incubated for 10 mins by fluorescence-based assay. The essentials:
as §2

The subject of test [9] is Human immunodeficiency virus 1. Nature of the test: Inhibition of HIV-1 RT-RNase H domain expressed in Escherichia coli JM109 at 30 uM using HTS-1 as substrate preincubated with compound/substrate for 10 mins followed by MgCl2 addition incubated for 10 mins by fluorescence-based assay. The method, boiled down: as §2
The subject of test [10] is Human immunodeficiency virus 1. Nature of the test: Inhibition of HIV-1 RT-RNase H domain expressed in Escherichia coli JM109 at 30 uM using HTS-1 as substrate preincubated with substrate for 10 mins followed by compound/MgCl2 addition incubated for 10 mins by fluorescence-based assay. The method, boiled down: as §2
Test [11] has as its system Human immunodeficiency virus 1. Nature of the test: Inhibition of HIV-1 RT-RNase H domain expressed in Escherichia coli JM109 at 30 uM using HTS-1 as substrate preincubated for 10 mins followed by substrate/MgCl2 addition incubated for 2 mins by fluorescence-based assay. The method, boiled down:
(§3)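 Excess-RT order-of-addition RNase H assay. RT is pre-incubated 10 min at 37 °C with inhibitor or with substrate. Remaining components are added and the reaction runs 2 min at 37 °C. Fluorescence is DMSO-control corrected. Mean ± SD of two independent experiments.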

Test [12] has as its system Human immunodeficiency virus 1. Nature of the test: Inhibition of HIV-1 RT-RNase H domain expressed in Escherichia coli JM109 at 30 uM using HTS-1 as substrate preincubated with substrate for 10 mins followed by compound/MgCl2 addition incubated for 2 mins by fluorescence-based assay. The method, boiled down: as §3

As usually defined, the pIC50 is the IC50 on a negative log10 scale, so that one unit is a factor of ten. Higher therefore signals a small IC50. Consider `O=C(O)c1cn(Cc2ccccc2-c2ccccc2)cc(O)c1=O`, for which the negative-log IC50 (pIC50) in test [1] is 5.11; in [2], 4.60; in [3] it was under 4.60; in test [4], 5.29; in test [5], under 4.60; in test [6], 4.77.

As usually defined, the inhibition is the drop in the measured response relative to a control, in per cent. `COc1ccc(Cn2cc(O)c(=O)c(C(=O)O)c2)cc1`: the negative-log IC50 (pIC50) in test [5] was under 4.60. In addition, the inhibition turned out to be 69% in test [7]; 52% in test [8]; 27% in test [9]; 21% in [10]; 70% in test [11]; 58% in test [12].

Consider `CC(c1ccc(F)cc1)n1cc(O)c(=O)c(C(=O)O)c1` (stereo not drawn), for which the negative-log IC50 (pIC50) in test [1] was 4.80; in test [2], under 4.60; in [3], under 4.60; in [4], 5.28; in test [5] it was under 4.60; in test [6], 4.47.

Regarding `O=C(O)c1cn(Cc2ccc(-c3cnc4ccccc4c3)cc2)cc(O)c1=O`, the negative logarithm of the IC50 (pIC50) in test [1] was 6.05. Also, the inhibition in test [7] amounted to 95%; in [8] it was 68%; in test [9], 66%; in test [10], 50%; in test [11] it was 91%; in [12], 74%.

For the compound `O=C(O)c1cn(Cc2ccc(F)cc2F)cc(O)c1=O`, the negative-log IC50 (pIC50) was 4.89 in test [1]; under 4.60 in [2]; under 4.60 in test [3]; 5.17 in test [4]; under 4.60 in test [5]; under 4.00 in [6].

For the compound `NS(=O)(=O)c1ccc(-c2ccc(Cn3cc(O)c(=O)c(C(=O)O)c3)cc2)cc1`, the negative-log IC50 (pIC50) in [1] is 6.19; in test [2], 5.82; in [3] it was 6.00; in test [4] it was 5.89; in test [5] it was 5.92; in [6], under 4.00. Also, the inhibition was found to be 97% in [7]; 79% in test [8]; 68% in [9]; 14% in test [10]; 92% in test [11]; 80% in test [12].

As for `NC(=O)c1cn(Cc2ccc(F)cc2)cc(O)c1=O`, the pIC50 in test [1] is 4.92; in [2], under 4.60; in test [3], under 4.60; in test [4], 5.17; in [5], under 4.60; in test [6], 4.49.

With `O=C(O)c1cn(Cc2ccc(Cl)cc2Cl)cc(O)c1=O`, the pIC50 in test [1] was 4.92; in test [2], under 4.60; in test [3], under 4.60; in [4] it was 5.38; in [5], under 4.60; in test [6] it was 4.60.

As for `O=C(O)c1cn(Cc2ccc(Cl)cc2)cc(O)c1=O`, the pIC50 in test [2], in test [3] and in [5] was under 4.60 each time.

As to `CC(c1cccc2ccccc12)n1cc(O)c(=O)c(C(=O)O)c1` (stereo not drawn), the pIC50 in [1] is 5.15; in test [2], under 4.60; in test [3], 4.89; in [4], 5.43; in test [5], 4.72; in test [6], 5.65.

For `O=C(O)c1cn(CC2(c3ccccc3)CCCC2)cc(O)c1=O`, the pIC50 is 5.82 in [1]; 5.29 in [2]; 5.31 in [3]; 5.09 in test [4]; 5.74 in [5]; 4.85 in test [6]. Further, the inhibition came out at 75% in test [7]; 84% in test [8]; 38% in [9]; 18% in [10]; 42% in [11]; 15% in test [12].

Consider `O=C(O)c1cn(-c2ccccc2)cc(O)c1=O`, for which the negative logarithm of the IC50 (pIC50) is under 4.60 in test [1]; under 4.60 in [2]; under 4.60 in test [3]; under 4.60 in [4]; under 4.60 in [5]; 4.43 in test [6].

In the case of `O=C(O)c1cn(Cc2cccc(C(F)(F)F)c2)cc(O)c1=O`, the negative logarithm of the IC50 (pIC50) in test [2], in test [3] and in [5] was under 4.60 each time.

Consider `O=C(O)c1cn(Cc2ccccc2)cc(O)c1=O`, for which the pIC50 in [1] was under 4.60; in test [2] it was under 4.60; in [3] it was under 4.60; in test [4] it was 4.96; in test [5], under 4.60; in [6], 4.46.

For the compound `O=C(O)c1cn(Cc2ccc(F)cc2)cc(O)c1=O`, the pIC50 in [1] was 4.77; in test [2], under 4.60; in test [3] it was under 4.60; in [4], 5.11; in test [5], under 4.60; in test [6], 4.46.

As to `O=C(O)c1c[nH]cc(O)c1=O`, the negative logarithm of the IC50 (pIC50) in test [1] is under 4.60; in test [2], under 4.60; in test [3] it was under 4.60; in test [4] it was 4.66; in test [5], under 4.60; in test [6], under 4.00.

Regarding `O=C(O)c1ccc(Cn2cc(O)c(=O)c(C(=O)O)c2)cc1`, the pIC50 was under 4.60 in test [1]; under 4.60 in [2]; under 4.60 in test [3]; 4.85 in test [4]; under 4.60 in [5]; under 4.00 in test [6].

In [5], `O=C(O)c1cn(Cc2ccc(-c3cccnc3)cc2)cc(O)c1=O` gave a pIC50 of under 4.60.

Regarding `NCc1ccc(-c2ccc(Cn3cc(O)c(=O)c(C(=O)O)c3)cc2)cc1`, the pIC50 was 5.36 in test [2]; 5.41 in test [3]; 5.36 in test [4]; 5.49 in test [5]; 5.11 in test [6].

As to `Cc1cc(Cn2cc(O)c(=O)c(C(=O)O)c2)ccc1F`, the pIC50 was 4.77 in [1]; under 4.60 in test [2]; under 4.60 in [3]; 5.01 in [4]; under 4.60 in [5]; under 4.00 in [6].

In the case of `O=C(O)c1cn(Cc2ccc(Br)cc2)cc(O)c1=O`, the pIC50 in [1] is under 4.60; in test [2], under 4.60; in [3] it was under 4.60; in test [4], under 4.60; in test [5] it was under 4.60; in test [6] it was under 4.00.

For the compound `CS(=O)(=O)c1ccc(Cn2cc(O)c(=O)c(C(=O)O)c2)cc1`, the pIC50 in test [1] was under 4.60; in test [2] it was under 4.60; in test [3], under 4.60; in [4], 4.60; in [5], under 4.60; in test [6] it was under 4.00.

For `O=C(O)c1cn(Cc2ccc(Cl)c(Cl)c2)cc(O)c1=O`, the negative-log IC50 (pIC50) is 4.85 in test [1]; under 4.60 in test [2]; under 4.60 in test [3]; 5.33 in test [4]; under 4.60 in test [5]; 4.44 in test [6].

`O=C(O)c1cn(Cc2ccc(F)c(Cl)c2)cc(O)c1=O`: the negative-log IC50 (pIC50) is 4.74 in test [1]; under 4.60 in test [2]; under 4.60 in test [3]; 5.01 in test [4]; under 4.60 in [5]; 4.35 in [6].

For `CCOC(=O)c1cn(Cc2ccc(F)cc2)cc(O)c1=O`, the pIC50 in [1] was under 4.60; in test [2] it was under 4.60; in [3] it was under 4.60; in test [4] it was under 4.60; in test [5], under 4.60; in test [6] it was under 4.00.

Regarding `O=C(O)c1cn(Cc2ccncc2)cc(O)c1=O`, the pIC50 in [1] was under 4.60; in test [2], under 4.60; in [3] it was under 4.60; in test [4] it was under 4.60; in test [5], under 4.60; in test [6], under 4.00.
